The results in this text go back to ChEMBL document CHEMBL2434965, “Lead optimization of an acylhydrazone scaffold possessing antiviral activity against Lassa virus” (Bioorg Med Chem Lett, 2013).

Calls of active or inactive are those of the source. The rule behind the calls is not given here. Some results are limits rather than exact numbers.

The first assay has as its system Tacaribe virus. Nature of the assay: Antiviral activity against Tacaribe virus pseudotype containing viral envelope. The assay is classed as functional, organism-based. The following applies: Mammarenavirus tacaribeense. A digest of the protocol: (§1)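 Lentivirus-based pseudotypes bearing arenavirus envelope glycoprotein. Each run used three or four replicates per concentration, typically 7 to 14 concentrations spaced 0.25 to 0.7 log apart, up to 50 µM. EC50 per experiment came from a four-parameter one-site dose-response fit. Values across experiments were averaged as geometric means, with relative standard error given as SD/√n relative to the mean.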
`C/C(=N\NC(=O)[C@@H]1C[C@H]1c1ccccc1)c1ccc(NC(=O)c2ccco2)cc1`: the EC50 – broadly, the concentration giving half of the maximal effect – was 630 nM. This counts as sub-micromolar.

A further assay relates to Guanarito virus. Nature of the assay: Antiviral activity against Guanarito virus pseudotype containing viral envelope. The following applies: Mammarenavirus guanaritoense. The assay is classed as functional. An outline of the steps:
as §1
Take `C/C(=N\NC(=O)[C@@H]1C[C@H]1c1ccccc1)c1ccc(NC(=O)c2ccco2)cc1`: the response was half-maximal at 120 nM (EC50).

A further assay concerns Sabia virus. Nature of the assay: Antiviral activity against Sabia virus pseudotype containing viral envelope. The assay is classed as functional.
Settings: not given
A digest of the protocol:
as §1
The molecule `C/C(=N\NC(=O)[C@@H]1C[C@H]1c1ccccc1)c1ccc(NC(=O)c2ccco2)cc1` showed an EC50 of 130 nM.

A further assay deals with Junin virus. The experiment in a line: Antiviral activity against Junin virus pseudotype containing viral envelope. The assay is classed as functional, organism-based. The following applies: Mammarenavirus juninense. A digest of the protocol: as §1
For the molecule `C/C(=N\NC(=O)[C@@H]1C[C@H]1c1ccccc1)c1ccc(NC(=O)c2ccco2)cc1`, the EC50 came to 800 nM. This lies in the sub-micromolar range.

The next assay has as its system Machupo mammarenavirus. The experiment in a line: Antiviral activity against Machupo virus pseudotype containing viral envelope. The assay is classed as functional. The following applies: Mammarenavirus machupoense. A digest of the protocol:
as §1
`C/C(=N\NC(=O)[C@@H]1C[C@H]1c1ccccc1)c1ccc(NC(=O)c2ccco2)cc1`: the EC50 amounted to 730 nM.

Another assay concerns Lassa virus. The experiment in a line: Antiviral activity against Lassa virus by plaque reduction assay. The assay is classed as functional, organism-based. The following applies: Mammarenavirus lassaense.
`C/C(=N\NC(=O)[C@@H]1C[C@H]1c1ccccc1)c1ccc(NC(=O)c2ccco2)cc1`: the result was Active.

For the next assay, the system named is Lassa virus. The experiment in a line: Antiviral activity against Lassa virus pseudotype containing envelope glycoprotein incorporated in lentivirus infected in human 293T/17 cells by luciferase reporter gene assay. The assay is classed as functional, organism-based. The settings on record: Mammarenavirus lassaense, HEK-293T. A digest of the protocol:
as §1
Molecule `C/C(=N\NC(=O)[C@@H]1C[C@H]1c1ccccc1)c1ccc(Cl)c(Cl)c1` (relative stereo) showed an EC50 of 72 nM.

`C/C(=N\NC(=O)[C@@H]1C[C@H]1c1ccccc1)c1ccc(-c2ccccc2)cc1` (relative stereo) yielded an EC50 of 1.3 nM.

Consider `C/C(=N\NC(=O)[C@@H]1C[C@H]1c1ccccc1)c1ccc(C2CCCCC2)cc1` (relative stereo), for which the EC50 was found to be 24 nM.

Turning to `C/C(=N\NC(=O)[C@@H]1C[C@H]1c1ccccc1)c1ccc(C)cc1` (relative stereo), the midpoint of the response, the EC50, lay at 9 nM.

For the molecule `C/C(=N\NC(=O)[C@@H]1C[C@H]1c1ccccc1)c1ccccc1` (relative stereo), a half-maximal effect (EC50) was put at 47 nM.

For the molecule `C/C(=N\NC(=O)[C@@H]1C[C@H]1c1ccccc1)c1ccc(Br)cc1` (relative stereo), it took 470 nM to reach a half-maximal effect (EC50).

`C/C(=N\NC(=O)[C@@H]1C[C@H]1c1ccccc1)c1ccc(C)cc1C` (relative stereo) gave an EC50 of 170 nM.

Take `C/C(=N\NC(=O)[C@@H]1C[C@H]1c1ccccc1)c1cccc(C)c1C` (relative stereo): the midpoint of the response, the EC50, lay at 800 nM.

In turn, `C/C(=N\NC(=O)[C@@H]1C[C@H]1c1ccccc1)c1ccc(NC(=O)c2ccco2)cc1` had an EC50 of 0.34 nM.

Molecule `COc1ccc(/C(C)=N/NC(=O)[C@@H]2C[C@H]2c2ccccc2)cc1OC` (relative stereo) yielded an EC50 of 450 nM.

As for `C/C(=N\NC(=O)[C@@H]1C[C@H]1c1ccc(C(C)(C)C)cc1)c1ccc(Cl)cc1` (relative stereo), it took 6.6 nM to reach a half-maximal effect (EC50).

`C/C(=N\NC(=O)[C@@H]1C[C@H]1c1ccc(C(C)(C)C)cc1)c1cccc(NC(=O)c2ccccc2F)c1` (relative stereo): it took 770 nM to reach a half-maximal effect (EC50). This EC50 is about 120-fold higher than that of the molecule before.

As to `C/C(=N\NC(=O)[C@@H]1C[C@H]1c1ccc(C(C)(C)C)cc1)c1ccccc1` (relative stereo), the EC50 came out at 15 nM.

The molecule `C/C(=N\NC(=O)[C@@H]1C[C@H]1c1ccc(C(C)(C)C)cc1)c1ccc(F)cc1` (relative stereo) displayed an EC50 of 16 nM. The EC50 values of the last two molecules are within 1.5-fold of each other.

In turn, `COc1cccc(/C(C)=N/NC(=O)C2CC2)c1` gave an EC50 greater than 50000 nM.

Consider `C/C(=N\NC(=O)[C@@H]1C[C@H]1c1ccccc1)c1ccc(F)cc1` (relative stereo), for which a half-maximal effect (EC50) was put at 52 nM.

For `COc1cccc(/C(C)=N/NC(=O)[C@@H]2C[C@H]2c2ccccc2)c1` (relative stereo), the EC50 turned out to be 42 nM.

For `C/C(=N\NC(=O)[C@@H]1C[C@H]1c1ccccc1)c1ccc(O)cc1` (relative stereo), the half-maximal effective concentration (EC50) came out at 2.3 nM. Against the preceding molecule, the EC50 is about 18-fold lower.

`COc1ccc(/C(C)=N/NC(=O)[C@@H]2C[C@H]2c2ccccc2)cc1` (relative stereo) returned an EC50 of 4 nM.

Take `CC(=O)Nc1ccc(/C(C)=N/NC(=O)[C@@H]2C[C@H]2c2ccccc2)cc1` (relative stereo): the midpoint of the response, the EC50, lay at 2.6 nM.

On to `C/C(=N\NC(=O)[C@@H]1C[C@H]1c1ccccc1)c1cccc(O)c1` (relative stereo), for which the response was half-maximal at 94 nM (EC50).

Take `C/C(=N\NC(=O)[C@@H]1C[C@H]1c1ccccc1)c1ccc(NC(=O)c2ccc(Cl)s2)cc1` (relative stereo): the concentration for a half-maximal effect (EC50) stood at 0.95 nM.

In turn, `C/C(=N\NC(=O)[C@@H]1C[C@H]1c1ccccc1)c1cccc(NC(=O)c2cccs2)c1` (relative stereo) returned an EC50 of 6300 nM.

Consider `C/C(=N\NC(=O)[C@@H]1C[C@H]1c1ccccc1)c1ccc(NC(=O)C2CC2)cc1` (relative stereo), for which the EC50 stood at 2.1 nM.

Turning to `C/C(=N\NC(=O)[C@@H]1C[C@H]1c1ccccc1)c1ccccc1Cl` (relative stereo), the EC50 came to 320 nM.

In turn, `C/C(=N\NC(=O)[C@@H]1C[C@H]1c1ccccc1)c1cccc(C)c1` (relative stereo) registered an EC50 of 58 nM.

`C/C(=N\NC(=O)[C@@H]1C[C@H]1c1ccccc1)c1cccc([N+](=O)[O-])c1` (relative stereo) had an EC50 of 250 nM. Against the preceding molecule, the EC50 is about 4.3-fold higher.

Molecule `C/C(=N\NC(=O)[C@@H]1C[C@H]1c1ccccc1)c1cccc(Br)c1` (relative stereo) returned a half-maximal effective concentration (EC50) of 56 nM.

Molecule `C/C(=N\NC(=O)[C@@H]1C[C@H]1c1ccccc1)c1ccc(Cl)cc1` (relative stereo) registered an EC50 of 20 nM.

The molecule `C/C(=N\NC(=O)[C@@H]1C[C@H]1c1ccccc1)c1ccc([N+](=O)[O-])cc1` (relative stereo) displayed an EC50 of 62 nM.

With `C/C(=N\NC(=O)[C@@H]1C[C@H]1c1ccccc1)c1ccc(C)c(C)c1` (relative stereo), the midpoint of the response, the EC50, lay at 3.9 nM.

`C/C(=N\NC(=O)[C@@H]1C[C@H]1c1ccccc1)c1cccc(NC(=O)c2ccccc2F)c1` (relative stereo) came in with an EC50 of 9100 nM.

Turning to `C/C(=N\NC(=O)[C@@H]1C[C@H]1c1ccccc1)c1ccccc1O` (relative stereo), the EC50 was 570 nM.

For the molecule `C/C(=N\NC(=O)[C@H]1C[C@@H]1c1ccccc1)c1ccc(NC(=O)c2ccco2)cc1` (relative stereo), the EC50 was determined as 0.34 nM.
